ChEMBL document CHEMBL1123492, “Carboxyl-modified amino acids and peptides as protease inhibitors” (J Med Chem, 1986)
pKi: −log10 of the molar value. Where a SMILES comes first, the peptide text is derived from it.

Molecular target: Chymotrypsinogen A (Bos taurus, UniProt P00766)
Assay: Compound was tested for Inhibition of Chymotrypsinogen
Summary of the method: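 Chymotrypsin hydrolysis of glutaryl-L-Phe p-nitroanilide followed photometrically. Km of substrate and Ki of reversible inhibitors from Lineweaver–Burk double-reciprocal plots, Ki from replots of Km(app)/Vmax vs [I]; slopes and intercepts by linear regression. Test compounds added in methanol (<5% of final volume).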

| pKi | Compound |
| --- | --- |
| 1.51 | COC(=O)/C=C/C(Cc1ccccc1)NC(C)=O (stereo not drawn) |
| 1.64 | CC(=O)NC(Cc1ccccc1)C(N)=S (stereo not drawn) |
| 1.53 | CC(=O)NC(/C=C/S(C)(=O)=O)Cc1ccccc1 (stereo not drawn) |
| 2.28 | CC(=O)NC(C#N)Cc1ccccc1 (stereo not drawn) |
| 1.86 | CC(=O)NC(Cc1ccccc1)C(N)=O (stereo not drawn) |

Molecular target: T1, Dipeptidyl peptidase 1 (Homo sapiens, UniProt P53634)
T1 sequence (P53634 25-134 limits assumed): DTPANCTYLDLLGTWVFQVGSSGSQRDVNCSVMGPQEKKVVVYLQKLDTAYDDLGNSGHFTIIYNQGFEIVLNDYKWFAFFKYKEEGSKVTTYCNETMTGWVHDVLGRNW
T1 sequence (P53634 231-394 limits assumed): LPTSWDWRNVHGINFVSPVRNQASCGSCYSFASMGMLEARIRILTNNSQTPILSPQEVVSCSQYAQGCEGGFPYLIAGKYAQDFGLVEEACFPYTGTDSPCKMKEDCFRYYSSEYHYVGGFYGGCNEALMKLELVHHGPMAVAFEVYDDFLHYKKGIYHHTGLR
T1 sequence (P53634 395-463 limits assumed): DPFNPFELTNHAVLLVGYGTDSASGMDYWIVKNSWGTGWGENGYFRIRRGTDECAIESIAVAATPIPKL
Assay: Compound was tested for Inhibition of Dipeptidyl aminopeptidase 1
Summary of the method: (§1)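 Cathepsin C diluted 1:200 daily in ice-cold 50 mM citrate pH 5 with 10 mM cysteamine. Gly-Phe p-nitroanilide hydrolysis at 37 °C read at 405 nm (Δε 9900 M⁻¹ cm⁻¹), started by adding substrate to prewarmed enzyme/inhibitor. Irreversible inhibition: enzyme preincubated with varied inhibitor levels, aliquots diluted into substrate over time. k_app from ln(% activity) vs time; Ki and k2 from 1/k_app vs 1/[I].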

| pKi | Compound |
| --- | --- |
| 5.57 | N#CC(Cc1ccccc1)NC(=O)CN (stereo not drawn) |
| 3.74 | CS(=O)(=O)/C=C/C(Cc1ccccc1)NC(=O)CN (stereo not drawn) |
| 3.66 | COC(=O)/C=C/C(Cc1ccccc1)NC(=O)CN (stereo not drawn) |

Molecular target: T1, Dipeptidyl peptidase 1
Assay: Compound was tested for Inhibition of dipeptidyl Dipeptidyl aminopeptidase 1
Summary of the method: as §1

| pKi | Compound |
| --- | --- |
| 2.21 | NCC(=O)N[C@@H](Cc1ccccc1)C(N)=O (H-Gly-Phe-NH2) |

Molecular target: not listed separately
Assay: Compound was tested for Inhibition of leucine aminopeptidase-C

| pKi | Compound |
| --- | --- |
| 1.58 | N#CC(N)Cc1ccccc1 (stereo not drawn) |
| 1.85 | NC(=O)C(N)Cc1ccccc1 (stereo not drawn) |

The next lines start with the molecule.

| Compound | pKi |
| --- | --- |
| COC(=O)/C=C/C(N)Cc1ccccc1 (stereo not drawn) | 1.63 |
| CS(=O)(=O)/C=C/C(N)Cc1ccccc1 (stereo not drawn) | 2.06 |

Molecular target: not listed separately
Assay: Compound was tested for Inhibition of Leucine aminopeptidase-M; NI is No inhibition at 40 mM

| Ki | Compound |
| --- | --- |
| No inhibition | N=C(S)C(N)Cc1ccccc1 (stereo not drawn) |

Molecular target: not listed separately
Assay: Compound was tested for Inhibition of Leucine aminopeptidase-M

| pKi | Compound |
| --- | --- |
| 1.17 | N#CC(N)Cc1ccccc1 (stereo not drawn) |
| 1.83 | NC(=O)C(N)Cc1ccccc1 (stereo not drawn) |

Further lines, the molecule ahead of its results:

| Compound | pKi |
| --- | --- |
| COC(=O)/C=C/C(N)Cc1ccccc1 (stereo not drawn) | 1.21 |
| CS(=O)(=O)/C=C/C(N)Cc1ccccc1 (stereo not drawn) | 2.43 |

Molecular target: T2, Papain (Carica papaya, UniProt P00784)
T2 sequence (P00784 whole entry): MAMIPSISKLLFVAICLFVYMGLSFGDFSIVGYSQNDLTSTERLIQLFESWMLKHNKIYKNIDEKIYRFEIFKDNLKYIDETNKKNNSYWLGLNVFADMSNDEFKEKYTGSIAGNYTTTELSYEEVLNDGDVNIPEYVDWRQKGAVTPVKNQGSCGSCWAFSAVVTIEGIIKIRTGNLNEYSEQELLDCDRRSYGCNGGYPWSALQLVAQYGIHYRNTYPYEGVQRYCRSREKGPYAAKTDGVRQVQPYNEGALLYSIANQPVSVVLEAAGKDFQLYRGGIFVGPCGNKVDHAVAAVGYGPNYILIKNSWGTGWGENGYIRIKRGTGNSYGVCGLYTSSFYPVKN
Assay: Compound was tested for Inhibition of Papain
Summary of the method: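 Papain activated 45 min at 25 °C in 50 mM phosphate pH 6.2 with 1 mM EDTA and 0.25 mM cysteine, made fresh daily. N-Cbz-Gly p-nitrophenyl ester hydrolysis at 25 °C read at 340 nm (Δε 6000 M⁻¹ cm⁻¹), corrected for nonenzymic hydrolysis. Compounds in acetonitrile or DMF, final <2.5% v/v. Reversible Ki by Lineweaver–Burk; irreversible Ki and k2 by Kitz–Wilson.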

| pKi | Compound |
| --- | --- |
| 2.04 | C=CCNC(=O)C(Cc1ccccc1)NC(C)=O (stereo not drawn) |
| 4.02 | CC(=O)NC(Cc1ccccc1)C(=O)NCC(=N)S (stereo not drawn) |
| 1.71 | COC(=O)CCCNC(=O)C(Cc1ccccc1)NC(C)=O (stereo not drawn) |
| 5.96 | CC(=O)NC(Cc1ccccc1)C(=O)NCC#N (stereo not drawn) |
| 2.33 | CC(=O)N[C@@H](Cc1ccccc1)C(=O)NCC(N)=O (Ac-Phe-Gly-NH2) |
